Source: PubChem BioAssay
Only some compounds are listed: those with a hit (about 1.9% of all), similar ones and a draw of the others.
FAS TE block: blocks the thioesterase domain of human fatty acid synthase. recombinant FAS-TE, OMFH fluorogenic substrate, fluorescence endpoint. inhibition, % at 15 µM. actives 0.67% (n = 360,000). AID 602261;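 active = compounds whose normalised, plate-corrected inhibition of enzyme fluorescence in the single-dose primary screen is 50% or more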
SUMO1 PPI mod: SUMO1-SIM interaction modulation; P63165; SUMO1 binding to a labelled peptide, TR-FRET, 1 h; inhibition, % at 20 µM; actives 0.33% (n = 360,000); AID 602429; in the data active = inhibition above about 37%
Target sequence (P63165 whole entry, looked up): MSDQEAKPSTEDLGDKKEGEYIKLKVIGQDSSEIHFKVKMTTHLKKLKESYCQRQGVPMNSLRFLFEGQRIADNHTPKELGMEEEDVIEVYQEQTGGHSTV
Scp-1 inhibitor: inhibitors of human Scp-1 phosphatase; Recombinant Scp1, phosphopeptide, malachite green phosphate absorbance; inhibition, % at 20 µM; actives 0.88% (n = 340,000); AID 493091;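 active = inhibition above about 50% at 20 µM, limit read from the data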
Target sequence (Q9GZU7 76-261 limits assumed): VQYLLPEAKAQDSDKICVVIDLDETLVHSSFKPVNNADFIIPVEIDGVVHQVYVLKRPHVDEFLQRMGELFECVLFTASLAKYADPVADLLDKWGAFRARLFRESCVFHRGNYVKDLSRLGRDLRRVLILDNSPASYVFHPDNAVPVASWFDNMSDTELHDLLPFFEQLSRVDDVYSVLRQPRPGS
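Test system: SCP-1 phosphatase catalytic domain, residues 76-261 | Compound dosing: One concentration, 20 µM, with 1.0% DMSO | Schedule: 45 min room-temperature reaction, 5 min colour, 30 min stabiliser | Detection: Absorbance at 630 nm | Read-out basis: % inhibition of SCP-1 phosphate liberation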
STEP block: inhibitors of human striatal-enriched phosphatase STEP. P54829. recombinant STEP, OMFP fluorogenic substrate, fluorescence. inhibition, % at 20 µM. actives 0.25% (n = 360,000);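 active = inhibition at 20 µM, scaled per plate between control wells, above about 37%, limit read from the data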
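Material: STEP (striatal-enriched tyrosine phosphatase) enzyme, cell-free | Medium: 50 mM Bis-Tris pH 6.0 with 2.5 mM DTT and 0.005% Tween 20 | Read-out: Percent inhibition scaled to no-enzyme and uninhibited-enzyme controls, plate-pattern corrected | Signal: Fluorescence read at 480 nm ex / 540 nm em | Times: 20 min reaction, room temperature, in the dark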
LMPTP inh: blocks human LMPTP phosphatase; P24666; recombinant LMPTP-A, OMFP fluorogenic substrate, fluorescence intensity; inhibition, % at 20 µM; actives 0.22% (n = 360,000);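 active = compounds that cut the enzyme signal by at least half of the control window in the single-dose screen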
Target sequence (P24666 whole entry, looked up): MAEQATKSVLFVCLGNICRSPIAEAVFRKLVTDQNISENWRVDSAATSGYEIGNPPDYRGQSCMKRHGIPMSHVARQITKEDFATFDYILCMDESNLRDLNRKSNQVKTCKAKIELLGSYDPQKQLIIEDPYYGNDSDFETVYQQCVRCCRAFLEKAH
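Test system: LMPTP-A phosphatase enzyme; input: 0.625 nM LMPTP-A final; reagent: OMFP substrate, 400 µM final; compound dosing: 20 µM single dose, 3% DMSO; incubation: 50 min dark incubation at room temperature; measured by: endpoint fluorescence intensity from OMFP dephosphorylation; measure: % inhibition relative to no-enzyme and uninhibited control wells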
A number is an active result; . = inactive; / = no result shown.

SMILES	FAS TE block	SUMO1 PPI mod	Scp-1 inhibitor	STEP block	LMPTP inh
O=C(N[C@@H]1CC[C@@H](CCNC(=O)C2CCOCC2)O[C@@H]1CO)c1ccncc1	/	.	/	/	.
COc1ccc(S(=O)(=O)NCCC(C)C)cc1OC	.	.	.	.	.
COc1ccccc1N(C(=O)Cn1nnc(-c2ccc(C)o2)n1)C(C(=O)NC1CCCC1)c1ccncc1 (configuration not stated)	.	.	.	.	.
COc1ccc(-c2cc(=O)c3c(C)cc(O)cc3o2)cc1	.	45	.	.	.
COc1ccc(NC(=O)CN(C)C(=O)c2cc3c(s2)CCC3)cc1	.	76	86	.	64
CCCN1CCN(CCCNC(=O)Cn2cc3c(n2)CCCC3)CC1	.	.	.	.	.
Cc1ccc(C(=O)NCCSC(C)(C)C)cc1	.	.	.	.	.
CCCCNC(=O)CSc1nc2ccc(Nc3nc(N4CCOCC4)nc(N4CCOCC4)n3)cc2s1	.	.	.	.	.
CCn1c(SCC(=O)Nc2ccc(C)cc2)nnc1-c1ccc(O)cc1	.	44	.	.	.
CCOc1ccc(S(=O)(=O)Nc2cc(NS(=O)(=O)c3ccc(OCC)cc3)cc(C(=O)O)c2)cc1	.	.	55	.	.
N=c1c(C(=O)NCc2ccco2)cc2c(=O)n3ccccc3nc2n1CCc1ccccc1	.	.	.	.	54.7
O=C(O)c1ccc(N2C(=O)/C(=C/c3ccc(-c4ccc([N+](=O)[O-])cc4)o3)C=C2c2ccccc2)cc1	.	102.6	66.4	87.4	79.1
CC(=O)Oc1ccc(/C(C)=N\N2CCN(Cc3ccc(Cl)cc3)CC2)cc1	.	.	.	.	.
CN=CC1=C(O)c2ccccc2C1=O	.	.	.	.	.
O=C(CSCc1ccccc1)Nc1cc([N+](=O)[O-])ccc1F	.	.	.	.	.
CCOc1ccc2nc(N3C(=O)/C(=C/c4ccc(Cl)cc4)NC3=S)sc2c1	.	79	55	.	.
Cc1ccc2nc(-c3cccnc3)cc(C(=O)Nc3ccc(F)cc3C)c2c1	.	.	.	.	.
CC(C)n1nnnc1C1c2ccccc2C(=O)N1C1CC1 (configuration not stated)	.	.	/	/	.
ClN=C1C=CC=CC1=NCl	.	56.7	/	.	68.3
O=C(N/C(=C\c1ccco1)C(=O)N1CCOCC1)c1ccc([N+](=O)[O-])cc1	.	.	.	.	.
Cc1nn(-c2ccc(F)cc2)c(Cl)c1/C=N/NC(=O)c1ccc(O)cc1	.	.	.	.	.
CC(OC(=O)c1ccc(S(C)(=O)=O)c([N+](=O)[O-])c1)C(=O)NC1C2CC3CC(C2)CC1C3 (configuration not stated)	.	.	/	.	.
C=CCCC(=O)Nc1nc(C)c(-c2csc(Nc3cccc(OC)c3)n2)s1	.	77.9	.	.	.
CN1/C(=C\C(=O)c2cccc(S(=O)(=O)N3CCCCC3)c2)C(C)(C)c2ccccc21	.	.	.	.	.
O=C(NCCCO)c1ccc2nc(-c3ccco3)c(-c3ccco3)nc2c1	.	45	.	.	.
SMILES	FAS TE block	SUMO1 PPI mod	Scp-1 inhibitor	STEP block	LMPTP inh
CCN1CCc2nc(N)sc2C1	.	.	.	96.4	.
CC(C)c1onc(C(=O)N2CCN(C(c3ccccc3)c3ccccc3)CC2)c1[N+](=O)[O-]	.	43.2	.	.	.
O=C(NCCNC(=O)Oc1cccc2ccccc12)Oc1cccc2ccccc12	.	.	.	.	.
O=C(O)c1cc(-c2ccc(Cl)cc2)n(-c2cccc(Cl)c2)n1	.	.	.	.	.
COc1ccc(CCn2c(O)cc3nn(-c4nc5ccccc5s4)c(=O)c-3c2C)cc1	.	.	62	.	53
COc1ccc(N2CSC3=C(C#N)C(c4cccc(OC)c4OC)CC(=O)N3C2)cc1 (configuration not stated)	.	.	51.7	.	.
N#Cc1cccc(NC(=O)c2cc(C3CCCCN3C(=O)c3cccs3)on2)c1 (configuration not stated)	.	.	/	.	.
COc1cccc(NC(=O)CN(C)C(=O)c2cc3c(s2)CCC3)c1	/	/	60	/	/
O=S(=O)(NCC(O)COCc1ccco1)c1cccs1 (configuration not stated)	.	.	65	.	.
Cc1ccc(S(=O)(=O)N(C)C)cc1-n1c(SCC(=O)Nc2ccc(F)cc2Cl)nc2ccccc2c1=O	.	.	.	.	.
CC1=NNC(=O)C1CCC(=O)N/N=C/c1ccc(Cl)cc1Cl (configuration not stated)	.	.	.	.	.
Cc1cccn2c(=O)c3cc(C(=O)NCCc4ccccc4)c(=N)n(CCCn4ccnc4)c3nc12	.	.	.	.	64.2
Cc1c(C(=O)Nc2nc(-c3ccccn3)cs2)oc2ccccc12	.	.	.	77.1	.
CCOC(=O)[C@]12CCC=C1N(Cc1cccc3ccccc13)C(=O)[C@H](CC(=O)N1CCSCC1)C2	.	.	/	/	.
O=C(O)CCN1C(=O)/C(=C/c2ccc(-c3nc4ccccc4s3)o2)SC1=S	.	91	.	70	.
Cc1c(-c2ccccc2)c(-c2ccc(OCCN(C)C)cc2)n2ccccc12	.	.	.	.	80.2
Cc1cccc(C(=O)Nc2ccc3c(c2)C(=O)NC3=O)c1	.	.	.	.	.
CCCCNC(=O)C(NC(=O)c1ccc(-c2ccccc2)cc1)C(=O)c1ccccc1 (configuration not stated)	/	.	/	/	.
COc1cc(/C=C2\SC(=Nc3ccc(Cl)c(C(=O)O)c3)NC2=O)c(Br)c(Br)c1O	.	.	53	.	.
COc1cccc(-c2cnc3c(NC(C)=O)cc(-c4ccc(S(C)(=O)=O)cc4)cn23)c1	.	.	/	.	.
Cc1ccc(C(C)n2cc(C(=O)NCc3ccccn3)nn2)cc1 (configuration not stated)	.	.	.	.	.
O=C(CSc1nnc(SCc2ccccc2)s1)N/N=C/C=C\c1ccco1	.	.	82	.	.
Cc1ccc2[nH]c(C)c(/C=C/c3cc[n+](C)cc3)c2c1	.	.	.	.	.
O=c1[nH]c2cc(Cl)ccc2n1-c1ccccc1	.	40	.	.	.
COCCn1c(=N)c(C(=O)NCCc2ccccc2)cc2c(=O)n3cccc(C)c3nc21	.	.	.	.	.
CC(C)(C)OC(=O)NCCCC[C@H](NC(=O)c1nc[nH]c1C(=O)NCc1ccccc1)C(=O)OC(C)(C)C	55	.	.	.	.
Cn1c2ccccc2c2cc(/C=N/NC(=O)c3cc(O)ccc3O)ccc21	.	.	59	.	.
O=C(O)CCCN1C(=O)/C(=C\c2ccc(-c3nc4ccccc4s3)o2)SC1=S	.	56	75	65	.
CCc1nc2sc3ccccc3c(=O)c2c(=O)n1Cc1ccco1	.	.	.	.	58
Cc1cccn2c(=O)c3cc(C#N)c(=NC(=O)c4cccs4)n(CC(C)C)c3nc12	.	.	.	.	.
